According to ChEMBL document CHEMBL2016448, “Discovery of new piperidine amide triazolobenzodiazepinones as intestinal-selective CCK1 receptor agonists” (Bioorg Med Chem Lett, 2012):

Columns and labels:
[1] = biological target: T1, Cholecystokinin receptor type A (Homo sapiens, UniProt P32238); assay: Agonist activity at human CCK1 receptor assessed as increase in CCK8-induced calcium release incubated in dark for 30 mins followed by light incubation for 30 mins measured by FLIPR assay; type: functional
T1 sequence (P32238 whole entry): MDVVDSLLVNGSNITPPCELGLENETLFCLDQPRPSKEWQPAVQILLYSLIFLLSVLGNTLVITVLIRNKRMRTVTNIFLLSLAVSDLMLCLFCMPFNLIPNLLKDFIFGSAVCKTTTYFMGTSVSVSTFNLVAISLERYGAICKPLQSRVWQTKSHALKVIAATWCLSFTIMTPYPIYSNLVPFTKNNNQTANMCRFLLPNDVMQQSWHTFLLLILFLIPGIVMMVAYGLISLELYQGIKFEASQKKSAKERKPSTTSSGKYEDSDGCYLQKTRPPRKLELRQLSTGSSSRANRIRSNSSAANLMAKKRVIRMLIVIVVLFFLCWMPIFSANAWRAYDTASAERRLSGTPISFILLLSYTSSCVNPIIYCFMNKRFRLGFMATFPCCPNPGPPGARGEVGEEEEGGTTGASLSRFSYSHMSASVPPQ
Outline: (§1)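 FLIPR functional assay in CHO cells expressing human CCK1R. Agonism expressed as % of the CCK-8 peptide response. Initial screen at 30 µM, with >30% counted as active. Actives then run as full dose–response. EC50 is the geometric mean of at least 2 independent experiments.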

[2] = biological target: T2, Cholecystokinin receptor type A (Homo sapiens) (UniProt P32238); assay: Agonist activity at human CCK1 receptor assessed as increase in CCK8-induced calcium release incubated in dark for 30 mins followed by light incubation for 30 mins measured by FLIPR assay relative to CCK8; type: functional; outline: as §1
T2 sequence (whole entry): T1 sequence (P32238 whole entry)

[3] = Intrinsic clearance in human microsomes; type: ADME, Microsome
Outline: (§2)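 Intrinsic clearance measured in human liver microsomes. The free value is corrected for microsomal binding.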

[4] = biological target: T1, Cholecystokinin receptor type A; assay: Displacement of [125I]-CCK-8 from human CCK1 receptor expressed in CHO cells after 90 mins by liquid scintillation counting
[5] = Lipophilicity, log D of the compound at pH 7.4; type: physicochemical; settings: buffer
Rattus norvegicus [6] = assay: Toxicity in Sprague-Dawley rat assessed as gastrointestinal side-effects at 2 to 6 mg/kg, po; type: organism-based; design: dose 2-6 mg/kg, route oral; settings: in vivo
Outline: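 Diet-induced obese rats dosed orally at 2 and 6 mg/kg for 5 days and monitored for gastrointestinal side-effects.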

[7] = Bioavailability in Sprague-Dawley rat portal system; type: ADME, organism-based
[8] = fCmax in Sprague-Dawley rat portal system; type: ADME
[9] = Cmax in Sprague-Dawley rat plasma at 6 mg/kg, po; type: ADME, organism-based; design: dose 6 mg/kg, route oral
Outline: (§3)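 Male Sprague–Dawley rats dosed iv or po. Oral doses given in SDD formulation. Plasma PK parameters reported as mean of n = 3 rats.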

[10] = Drug level in C57Bl/6J mouse bile at 0.6 mg/kg; type: ADME, organism-based; design: dose 0.6 mg/kg; settings: in vivo
Blood = assay: Drug level in C57Bl/6J mouse blood at 0.6 mg/kg; type: ADME, organism-based; design: dose 0.6 mg/kg; settings: in vivo
[11] = Free intrinsic clearance in human microsomes; type: ADME, Microsome; outline: as §2
Mus musculus [12] = assay: Antiobesity in C57Bl/6J mouse assessed as reduction in gall bladder weight at 0.6 mg/kg, po measured after 1 hr relative to control; type: functional; design: scale not given: the % may be the effect or the level left
Mus musculus [13] = assay: Antiobesity in C57Bl/6J mouse assessed as reduction in gall bladder weight at 0.2 mg/kg, po measured after 24 hr relative to control; type: functional; design: scale not given: the % may be the effect or the level left
[14] = Drug excretion in Sprague-Dawley rat bile at 1 mg/kg, iv measured after 24 hrs; type: ADME, organism-based; design: dose 1 mg/kg, route intravenous; settings: read-out: Ae
Outline: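 Bile-cannulated rats dosed iv at 1 mg/kg. Bile collected over 24 h and % of dose excreted into bile determined.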

Mus musculus [15] = assay: Antiobesity in C57Bl/6J mouse assessed as decrease in food intake at 0.2 mg/kg, po measured after 2 hr relative to control; type: functional; design: scale not given: the % may be the effect or the level left
Outline: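 Mice fasted overnight, then refed. Compound given orally in SDD formulation at increasing doses. Food intake measured at 2 h against vehicle-treated mice. Minimally efficacious dose defined as significant inhibition (p <0.05).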

Plasma [16] = assay: Plasma clearance in Sprague-Dawley rat at 0.3 mg/kg, iv; type: ADME, organism-based; design: dose 0.3 mg/kg, route intravenous; settings: in vivo; outline: as §3
[17] = Oral bioavailability in Sprague-Dawley rat at 6 mg/kg; type: ADME, organism-based; settings: in vivo; outline: as §3
Rattus norvegicus [18] = assay: fCmax in Sprague-Dawley rat at 6 mg/kg, po; type: ADME, organism-based; design: dose 6 mg/kg, route oral; settings: in vivo; outline: as §3
[19] = Tmax in Sprague-Dawley rat at 6 mg/kg, po; type: ADME, organism-based; design: dose 6 mg/kg, route oral; settings: in vivo; outline: as §3
[20] = Volume of distribution at steady state in Sprague-Dawley rat at 0.3 mg/kg, iv; type: ADME, organism-based; design: dose 0.3 mg/kg, route intravenous; settings: in vivo, read-out: Vdss; outline: as §3
[21] = AUC (0 to last) in Sprague-Dawley rat at 0.3 mg/kg, iv; type: ADME, organism-based; design: time 0 - last, dose 0.3 mg/kg, route intravenous; settings: plasma; outline: as §3
[22] = AUC (0 to last) in Sprague-Dawley rat at 6 mg/kg, po; type: ADME, organism-based; design: dose 6 mg/kg, route oral, time 0 - last; settings: plasma; outline: as §3
[23] = Half life in Sprague-Dawley rat at 0.3 mg/kg, iv; type: ADME, organism-based; design: dose 0.3 mg/kg, route intravenous; settings: in vivo; outline: as §3
Rattus norvegicus [24] = assay: Antiobesity in diet-induced obese Sprague-Dawley rat assessed as decrease in body weight gain at 2 mg/kg, po measured after 5 days; type: functional; design: scale not given: the % may be the effect or the level left
Rattus norvegicus [25] = assay: Antiobesity in diet-induced obese Sprague-Dawley rat assessed as decrease in body weight gain at 6 mg/kg, po measured after 5 days; type: functional; design: scale not given: the % may be the effect or the level left
Rattus norvegicus [26] = assay: Antiobesity in diet-induced obese Sprague-Dawley rat assessed as decrease in food intake at 2 mg/kg, po measured after 5 days relative to control; type: functional; design: scale not given: the % may be the effect or the level left
Rattus norvegicus [27] = assay: Antiobesity in diet-induced obese Sprague-Dawley rat assessed as decrease in food intake at 6 mg/kg, po measured after 5 days relative to control; type: functional; design: scale not given: the % may be the effect or the level left
Liver = assay: Clearance in rat liver; type: ADME, organism-based; settings: in vivo
[28] = Solubility of the compound in phosphate buffer; type: physicochemical
[29] = Bioavailability in rat portal system; type: ADME, organism-based
Mus musculus [30] = assay: Antiobesity in C57Bl/6J mouse assessed as reduction in gall bladder weight at 2 mg/kg, po measured after 24 hr relative to control; type: functional; design: scale not given: the % may be the effect or the level left
[31] = Ratio free drug level in gut to portal system of Sprague-Dawley rat at 10 mg/kg, po administered as single dose measured after 4 hrs; type: ADME, organism-based; design: dose 10 mg/kg, route oral
Outline: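 Single oral dose to rats. Gut and portal drug exposures were measured at 2 h and 4 h post-dose and corrected for non-specific binding to give free concentrations. The free gut to free portal ratio was then calculated at each time point.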

Plasma [32] = assay: Plasma clearance in Sprague-Dawley rat at 3 mg/kg, iv; type: ADME, organism-based; design: dose 3 mg/kg, route intravenous; settings: in vivo

Row | SMILES | EC50 [1] [nM] | Efficacy [2] [%] | clearance [3] [µL/min/mg] | IC50 [4] [nM] | logD ([5]; read-out: logD) | CL free [11] [µL/min/mg] | Activity (Mus musculus [12]) [%] | dose excreted at 24 h [14] [%] | also measured
1 | O=C1C(Cc2c[nH]c3ccccc23)c2nnc(-c3ccccc3)n2-c2ccccc2N1CC(=O)N1CCCCC1Cc1ccccn1 (mixture of isomers) | 31.9 | 105 | 114 | 93.3 |  |  |  |  | 
2 | O=C(CN1C(=O)C(Cc2c[nH]c3ccccc23)c2nnc(-c3ccccc3)n2-c2ccccc21)N1CCC(Cc2ccccc2)C1 (mixture of isomers) | 1310 | 85 | 148 | 68.6 |  |  |  |  | 
3 | O=C1C(Cc2c[nH]c3ccccc23)c2nnc(-c3ccccc3)n2-c2ccccc2N1CC(=O)N1CCCC1c1ccccc1 (mixture of isomers) | 2120 | 83 |  | 168 |  |  |  |  | 
4 | Cc1cccc(CC2CCCCN2C(=O)CN2C(=O)[C@@H](Cc3n[nH]c4ccccc34)c3nnc(-c4ccccc4)n3-c3ccccc32)c1 (stereo partly drawn) | 669 | 75 |  | 87.6 | 5.1 |  |  |  | 
5 | CC(C)C1CCCCN1C(=O)CN1C(=O)C(Cc2c[nH]c3ccccc23)c2nnc(-c3ccccc3)n2-c2ccccc21 (mixture of isomers) | 494 | 95 | 220 | 80.1 |  |  |  |  | 
6 | Cc1cc(C)cc(C[C@H]2CCCCN2C(=O)CN2C(=O)[C@@H](Cc3n[nH]c4ccccc34)c3nnc(-c4ccccc4)n3-c3ccccc32)c1 |  | 89 |  |  | 5.6 | 2300 | 89 | 0.044 | Activity (Rattus norvegicus [6]): Non-toxic; bioavailability [7]: 0.56%; fCmax [8]: 0.063 nM; Cmax [9]: 0.46 ng/mL; Drug uptake [10]: Not Active; Drug uptake (Blood): Not Active; Activity (Mus musculus [13]): 19%; Activity (Mus musculus [15]): 34%; clearance (Plasma [16]): 176 mL/min/kg; bioavailability [17]: 0.13%; fCmax (Rattus norvegicus [18]): 0.014 nM; Tmax [19]: 0.25 h; Vd [20]: 17.6 L/kg; AUC(0-t) [21]: 29 ng·h/mL; AUC(0-t) [22]: 0.74 ng·h/mL; half-life [23]: 2.04 h; Activity (Rattus norvegicus [24]): 22%; Activity (Rattus norvegicus [25]): 44%; Activity (Rattus norvegicus [26]): 19%; Activity (Rattus norvegicus [27]): 25%
7 | O=C1[C@@H](Cc2n[nH]c3ccccc23)c2nnc(-c3ccccc3)n2-c2ccccc2N1CC(=O)N1CCCCC1Cc1ccccc1 (stereo partly drawn) | 12.9 | 103 |  | 36 | 4.6 | 846 | 91 | 0.32 | 
8 | O=C1C(Cc2c[nH]c3ccccc23)c2nnc(-c3ccccc3)n2-c2ccccc2N1CC(=O)N1CCCCC1CC1CCCCC1 (mixture of isomers) | 256 | 88 | 76 | 4.24 |  |  |  |  | 
9 | CC(C)N(Cc1ccccc1)C(=O)CN1C(=O)[C@@H](Cc2c[nH]c3ccccc23)c2nnc(-c3ccccc3)n2-c2ccccc21 [CE-326597] |  | 95 | 199 |  |  | 597 | 91 | 0.04 | CLH (Liver): 47 mL/min/kg; solubility [28]: Insoluble; bioavailability [29]: 9%; logD [5]: 4.9; Activity (Mus musculus [30]): 27.5%; Kp uu at 4 h [31]: 65; clearance (Plasma [32]): 41.7 mL/min/kg; Tmax [19]: 1.33 h
